Source: ChEMBL document CHEMBL1127826, “Inhibitors of acyl-CoA:cholesterol acyltransferase (ACAT). 7. Development of a series of substituted N-phenyl-N'-[(1-phenylcyclopentyl)methyl]ureas with enhanced hypocholesterolemic activity” (J Med Chem, 1994)

Columns and labels:
Rattus norvegicus [1] = experiment: Compound was evaluated in experiment 1 for High density lipoproteins at 3.0 (mg/kg) dose; assay type: functional
Procedure, shortened: (§1)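 Chronic model in male Sprague-Dawley rats (200-225 g). Rats were fed chow with peanut oil 5.5%, cholesterol 1.5% and cholic acid ad libitum for 2 weeks. Test article was given by gavage once daily (morning) in the second week, as a CMC/Tween aqueous suspension. Blood was taken by cardiac puncture under ether 24 h after the last dose. Plasma total, HDL and nonHDL cholesterol were measured with an Abbott VP analyzer using dextran sulfate precipitation, reported as mg/dL and % change from control. Controls were cholesterol-fed rats and rats switched to chow in week 2.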

Rattus norvegicus [2] = experiment: Compound was evaluated in experiment 1 for Change in total cholesterol at 1.0 (mg/kg) dose; assay type: functional; procedure, shortened: as §1
Rattus norvegicus [3] = experiment: Compound was evaluated in experiment 1 for non High density lipoproteins at 0.3 (mg/kg) dose; assay type: functional; procedure, shortened: as §1
Rattus norvegicus [4] = experiment: Compound was evaluated in experiment 1 for non High density lipoproteins at 10 (mg/kg) dose; assay type: functional; procedure, shortened: as §1
Rattus norvegicus [5] = experiment: Compound was evaluated in experiment 1 for Total cholesterol at 0.3 (mg/kg) dose; assay type: functional; set-up: unit not given beside the values; procedure, shortened: as §1
Rattus norvegicus [6] = experiment: Compound was evaluated in experiment 1 for non High density lipoproteins at 3.0(mg/kg) dose; assay type: functional; procedure, shortened: as §1
Rattus norvegicus [7] = experiment: Compound was evaluated in experiment 1 for Change in High density lipoproteins at 10 (mg/kg) dose; assay type: functional; procedure, shortened: as §1
Rattus norvegicus [8] = experiment: Compound was evaluated in experiment 1 for High density lipoproteins at 1.0 (mg/kg) dose; assay type: functional; procedure, shortened: as §1
Rattus norvegicus [9] = experiment: Compound was evaluated in experiment 1 for change in non High density lipoprotein at the doses at 1.0 (mg/kg) dose; assay type: functional; procedure, shortened: as §1
Rattus norvegicus [10] = experiment: Compound was evaluated in experiment 1 for change in non High density lipoprotein at the doses at 0.3 (mg/kg) dose; assay type: functional; procedure, shortened: as §1
Rattus norvegicus [11] = experiment: Compound was evaluated in experiment 1 for Change in High density lipoproteins at 1.0 (mg/kg) dose; assay type: functional; procedure, shortened: as §1
Rattus norvegicus [12] = experiment: Compound was evaluated in experiment 1 for change in non High density lipoprotein at the doses at 10 (mg/kg) dose; assay type: functional; procedure, shortened: as §1
Rattus norvegicus [13] = experiment: Compound was evaluated in experiment 1 for change in non High density lipoprotein at the doses at 3.0 (mg/kg) dose; assay type: functional; procedure, shortened: as §1
Rattus norvegicus [14] = experiment: Compound was evaluated in experiment 1 for Change in total cholesterol at 3.0 (mg/kg) dose; assay type: functional; procedure, shortened: as §1
Rattus norvegicus [15] = experiment: Compound was evaluated in experiment 1 for Change in High density lipoproteins at 0.3 (mg/kg) dose; assay type: functional; procedure, shortened: as §1
Rattus norvegicus [16] = experiment: Compound was evaluated in experiment 1 for Total cholesterol at 3.0 (mg/kg) dose; assay type: functional; set-up: unit not given beside the values; procedure, shortened: as §1
Rattus norvegicus [17] = experiment: Compound was evaluated for the percentage change in total cholesterol in peanut oil (5.5%)-cholic acid (0.3%)-cholesterol (1.5%)-fed rats at 30 mg/kg; assay type: functional
Rattus norvegicus [18] = experiment: Compound was evaluated in experiment 1 for Total cholesterol at 1.0 (mg/kg) dose; assay type: functional; set-up: unit not given beside the values; procedure, shortened: as §1
[19] = Compound was evaluated for the distribution coefficient at pH 7.4; assay type: physicochemical; conditions: octanol/water, read-out: logD
Rattus norvegicus [20] = experiment: Compound was evaluated in experiment 1 for Change in total cholesterol at 0.3 (mg/kg) dose; assay type: functional; procedure, shortened: as §1
Rattus norvegicus [21] = experiment: Compound was evaluated in experiment 1 for Total cholesterol at 10 (mg/kg) dose; assay type: functional; set-up: unit not given beside the values; procedure, shortened: as §1
Rattus norvegicus [22] = experiment: Compound was evaluated in experiment 1 for Change in total cholesterol at 10 (mg/kg) dose; assay type: functional; procedure, shortened: as §1
Rattus norvegicus [23] = experiment: Compound was evaluated in experiment 1 for Change in High density lipoproteins at 3.0 (mg/kg) dose; assay type: functional; procedure, shortened: as §1
Rattus norvegicus [24] = experiment: Compound was evaluated in experiment 1 for non High density lipoproteins at 1.0 (mg/kg) dose; assay type: functional; procedure, shortened: as §1
Rattus norvegicus [25] = species: Rattus norvegicus; experiment: Percent change in total cholesterol in peanut oil (5.5%)-, cholic acid (0.3%)-, Cholesterol (1.5%)-fed rats after a single dose.; assay type: functional
Procedure, shortened: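 Male Sprague-Dawley rats (200-225 g), n=5-7/group, given a single oral dose at 4 p.m. as a suspension in 1.5% CMC/0.2% Tween-20 in water (50 mg/kg); controls received vehicle alone. The rats then had free access to chow with peanut oil, cholesterol and cholic acid. At 8 a.m. next day they were bled by cardiac puncture under ether, and serum total cholesterol was measured as % change versus controls (unpaired two-tailed t-test).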

[26] = molecular target: T1, Acyl-CoA:cholesterol acyltransferase (Oryctolagus cuniculus, UniProt Q95214); experiment: Tested for in vitro inhibition against Acyl coenzyme A:cholesterol acyltransferase of intestinal microsomes in cholesterol-fed rabbits; set-up: species or system Microsome
T1 sequence (Q95214 whole entry): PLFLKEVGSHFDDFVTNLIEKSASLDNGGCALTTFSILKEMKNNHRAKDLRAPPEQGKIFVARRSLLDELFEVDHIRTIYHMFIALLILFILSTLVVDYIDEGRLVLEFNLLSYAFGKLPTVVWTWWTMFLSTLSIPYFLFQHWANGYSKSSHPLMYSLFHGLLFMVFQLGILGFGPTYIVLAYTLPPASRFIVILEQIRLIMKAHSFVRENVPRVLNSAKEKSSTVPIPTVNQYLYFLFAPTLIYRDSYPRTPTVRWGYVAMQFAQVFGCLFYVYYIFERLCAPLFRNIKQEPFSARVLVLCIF
Procedure, shortened: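 Microsomes were prepared from intestine of cholesterol-fed rabbits. ACAT activity was measured using [1-14C]oleoyl-CoA as substrate. Each determination was run in triplicate.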

Rattus norvegicus [27] = experiment: Compound was evaluated in experiment 1 for High density lipoproteins at 0.3 (mg/kg) dose; assay type: functional; procedure, shortened: as §1
Rattus norvegicus [28] = experiment: Compound was evaluated in experiment 1 for High density lipoproteins at 10 (mg/kg) dose; assay type: functional; procedure, shortened: as §1

logD [19]: 6.05
IC50 [26]: 16 nM
SMILES: CCCCN(CCCC)Cc1cccc(C2(CNC(=O)Nc3c(C(C)C)cccc3C(C)C)CCCC2)c1
HDL-C (Rattus norvegicus [1]): 12
Change TC (Rattus norvegicus [2]): -12%
Non-HDL-C (Rattus norvegicus [3]): 258
Non-HDL-C (Rattus norvegicus [4]): 293
TC (Rattus norvegicus [5]): 271
Non-HDL-C (Rattus norvegicus [6]): 194
Change HDL -C (Rattus norvegicus [7]): -21%
HDL-C (Rattus norvegicus [8]): 10
Change non HDL-C (Rattus norvegicus [9]): -12%
Change non HDL-C (Rattus norvegicus [10]): -15%
Change HDL -C (Rattus norvegicus [11]): -16%
Change non HDL-C (Rattus norvegicus [12]): -3%
Change non HDL-C (Rattus norvegicus [13]): -36%
Change TC (Rattus norvegicus [14]): -34%
Change HDL -C (Rattus norvegicus [15]): 16%
TC (Rattus norvegicus [16]): 206
Delta TC (Rattus norvegicus [17]): -63%
TC (Rattus norvegicus [18]): 276
Change TC (Rattus norvegicus [20]): -14%
TC (Rattus norvegicus [21]): 302
Change TC (Rattus norvegicus [22]): -4%
Change HDL -C (Rattus norvegicus [23]): 8%
Non-HDL-C (Rattus norvegicus [24]): 266
Delta TC (Rattus norvegicus [25]): -25%
HDL-C (Rattus norvegicus [27]): 12
HDL-C (Rattus norvegicus [28]): 9
